From PubChem
Only some compounds are listed: those with a hit (about 5.8% of all), similar ones and a draw of the others.
KDM4C inh – blocks human GASC-1 (KDM4C) demethylase activity; Q9H3R0; GST-KDM4C 2-372, H3K9me3 peptide, LANCE TR-FRET; inhibition, % at 12.5 µM; 96,000 tested, 0.15% active; AID 720574;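 active means mean replicate inhibition above about 25%, with at least 55% of replicates also reaching it, limit read from the data, passing the limit was not always enough; inconclusive means only one of those two conditions met; inactive means neither condition met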
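System – N-terminal GST-fused human GASC-1 (KDM4C) fragment, residues 2-372 · Input – enzyme final amount 10 nM · Technique – LANCE TR-FRET, Eu antibody, ULight-streptavidin, EDTA, ex 340 nm, em 618/671 nm · Medium – HEPES buffer, pH 7.5, plus ascorbate · Incubation – enzyme reaction 30 min, then detection 60 min, both room temperature · Reagent – H3K9me3 peptide with Fe(II)/2OG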
Pf Dd2 inh – blocks growth of Plasmodium falciparum Dd2 parasites; activity change, % at 10 µM; AID 1159554; 94,000 tested, 2.3% active; P. falciparum Dd2 growth, SYBR Green, 72 h; stronger effect = lower value; in the data active means activity change below about -80%; inconclusive means no clear call, values can overlap the other calls
T cruzi growth – blocks T. cruzi growth in NIH3T3 culture. T. cruzi beta-gal in NIH3T3, GalScreen luminescence, 90 h. inhibition, % at 8.34 µM. 77,000 tested, 5.9% active. AID 624255;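 active means mean inhibition above about 93%, with at least 55% of replicates each passing it, limit read from the data, passing the limit was not always enough; inconclusive means only one of those two conditions holds; inactive means neither condition holds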
IDH1 R132H inh – inhibitors of human IDH1 R132H; AID 624101; O75874; IDH1 R132H reductase, diaphorase/resazurin fluorescence, 60 min; inhibition, % at 10 µM; 70,000 tested, 0.18% active; in the data active means inhibition above about 34%; inconclusive means no clear call, values can overlap the other calls; inactive means below about 11%
Target sequence (O75874 whole entry R132H): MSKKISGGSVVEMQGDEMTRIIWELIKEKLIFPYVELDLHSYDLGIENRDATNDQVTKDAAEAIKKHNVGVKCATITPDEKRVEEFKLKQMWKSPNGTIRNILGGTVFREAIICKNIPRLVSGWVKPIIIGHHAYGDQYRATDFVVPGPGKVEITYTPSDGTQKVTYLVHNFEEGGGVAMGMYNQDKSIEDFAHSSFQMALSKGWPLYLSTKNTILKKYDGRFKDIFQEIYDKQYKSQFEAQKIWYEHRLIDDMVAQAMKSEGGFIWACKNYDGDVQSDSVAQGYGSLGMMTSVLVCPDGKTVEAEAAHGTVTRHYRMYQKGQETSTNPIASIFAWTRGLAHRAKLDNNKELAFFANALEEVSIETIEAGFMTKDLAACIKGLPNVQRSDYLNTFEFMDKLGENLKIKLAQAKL
Hits are given with their value; i = inactive; ? = inconclusive; nt = no result shown; ! = not active in a repeat.

SMILES | KDM4C inh | Pf Dd2 inh | T cruzi growth | IDH1 R132H inh
COc1ccc2c3c(n(C)c2c1)[C@H](CO)N(C(=O)C1CC1)CC31CCN(C(=O)Nc2cccc(F)c2)CC1 | i | -82 | nt | nt
COCC(=O)Nc1ccc2c(c1)OC[C@@H](C)N(C(=O)Cc1cccnc1)C[C@@H](C)[C@@H](OC)CN(C)C2=O | i | i | i | i
CS(=O)(=O)N(CC(=O)Nc1c(F)cccc1F)c1cccc(Cl)c1Cl | nt | nt | nt | i
CCS(=O)(=O)Nc1ccc2c(c1)C(=O)N(C)C[C@@H](OC)[C@H](C)CN(C(=O)c1ccc3c(c1)OCO3)[C@@H](C)CO2 | i | i | i | i
CC(=O)N(C)C[C@H]1Oc2cc(-c3ccc(C)cc3)ccc2S(=O)(=O)N([C@H](C)CO)C[C@@H]1C | i | i | i | i
OC[C@H]1[C@@H](c2ccc(-c3ccccc3)cc2)[C@@H]2CN(CCC(F)(F)F)CCCCN12 | i | i | i | nt
COc1ccc2c3c([nH]c2c1)[C@H](CO)N(S(=O)(=O)c1cn(C)cn1)CC31CCN(CC2CCCCC2)CC1 | i | -84.9 | nt | nt
CC(C)NC(=O)N1[C@@H](CO)[C@@H](c2ccccc2)C12CN(Cc1ccc(F)cc1)C2 | i | -83.7 | nt | nt
c1cncc(-c2ccc(C3[C@@H]4CN(Cc5nccs5)C[C@H]3N4)cc2)c1 (some centres not stated) | i | -88! | nt | nt
CN1C(=O)c2cc(NC(=O)c3cc(F)cc(F)c3)ccc2OC[C@H]2O[C@@H](CC(=O)O)CC[C@H]21 | i | i | i | nt
COc1ccc2c3c(n(C)c2c1)[C@H](CO)N(Cc1cccnc1)CC31CN(C(=O)NC(C)C)C1 | i | -88 | nt | nt
COc1ccc2c3c([nH]c2c1)[C@@H](CO)N(Cc1ccccc1F)CC31CN(C(=O)C2CCOCC2)C1 | nt | i | nt | nt
COC(=O)c1ccc(CN2CC(=O)N3[C@H](C2)[C@@H](c2ccc(-c4ccccc4F)cc2)[C@@H]3CO)cc1 | i | i | nt | nt
CCCC(=O)N1CC2(C1)CN(Cc1ccc(Cl)cc1)[C@@H](CO)c1[nH]c3cc(OC)ccc3c12 | i | -92 | nt | nt
COc1ccc2c3c(n(C)c2c1)[C@@H](CO)N(C(=O)c1ccccc1)CC31CCN(C(=O)c2ccccc2)CC1 | i | -87 | nt | nt
COc1ccc(NC(=O)Nc2ccc3c(c2)C(=O)N([C@@H](C)CO)C[C@H](C)[C@@H](CN(C)C(=O)Cc2ccccc2)OCCCC[C@@H](C)O3)cc1 | i | -85.8 | i | i
C[C@@H]1CCCCO[C@@H](CN(C)C(=O)Nc2ccc3c(c2)OCO3)[C@@H](C)CN([C@@H](C)CO)C(=O)c2cc(NC(=O)Nc3ccc(C(F)(F)F)cc3)ccc2O1 | i | -92 | nt | i
C[C@@H]1CCCCO[C@H](CN(C)Cc2ccncc2)[C@H](C)CN([C@H](C)CO)C(=O)c2cc(NC(=O)Nc3ccc(C(F)(F)F)cc3)ccc2O1 | i | -84 | i | nt
C[C@H](CO)N1C[C@H](C)[C@H](CN(C)S(=O)(=O)c2ccccc2)Oc2c(NC(=O)Nc3cccc4ccccc34)cccc2C1=O | i | i | nt | i
COCC#Cc1ccc([C@H]2[C@@H](CO)N3CCCCN(C(=O)NC4CCCC4)C[C@H]23)cc1 | i | i | i | nt
Cc1ccc(S(=O)(=O)N(C)C[C@@H]2OCCCC[C@@H](C)Oc3ccc(NC(=O)Nc4ccc(C(F)(F)F)cc4)cc3C(=O)N([C@H](C)CO)C[C@@H]2C)cc1 | i | -82 | nt | nt
C[C@@H]1CN([C@@H](C)CO)C(=O)c2cc(NC(=O)Nc3cccc4ccccc34)ccc2O[C@@H](C)CCCCO[C@@H]1CN(C)C(=O)C1CCCCC1 | i | -88 | i | nt
COc1cccc(NC(=O)N(C)C[C@@H]2Oc3cc(-c4ccccc4F)ccc3S(=O)(=O)N([C@@H](C)CO)C[C@@H]2C)c1 | nt | i | i | nt
C[C@H]1CN([C@@H](C)CO)C(=O)Cc2cc(NC(=O)Cn3cnnn3)ccc2O[C@@H]1CN(C)C | i | i | i | i
CCCc1cn(CC[C@H]2CC[C@@H](NS(=O)(=O)c3ccc(-c4ccccc4)cc3)[C@@H](CO)O2)nn1 | i | -94 | i | i
SMILES | KDM4C inh | Pf Dd2 inh | T cruzi growth | IDH1 R132H inh
C[C@@H]1CN([C@H](C)CO)S(=O)(=O)c2ccc(Br)cc2O[C@H]1CN(C)Cc1cccc(C(=O)O)c1 | i | i | i | nt
Cc1ccc(-c2nn3c(C)nnc3c3ccccc23)cc1S(=O)(=O)NCC1CCCO1 (configuration not stated) | nt | nt | nt | i
CC(=O)N(C)C[C@@H]1Oc2cc(C#CCN(C)C)ccc2S(=O)(=O)N([C@H](C)CO)C[C@@H]1C | i | i | i | i
C[C@@H]1CCCCO[C@@H](CN(C)C(=O)Nc2cccc3ccccc23)[C@H](C)CN([C@@H](C)CO)C(=O)c2cc(NC(=O)C3CCCCC3)ccc2O1 | i | -83.4 | i | i
COc1ccc(S(=O)(=O)Nc2ccc3c(c2)CC(=O)N([C@@H](C)CO)C[C@@H](C)[C@H](CN(C)S(=O)(=O)c2c(C)noc2C)O3)cc1 | i | i | i | i
C[C@H]1CCCCO[C@@H](CN(C)S(=O)(=O)c2ccc(Cl)cc2)[C@@H](C)CN([C@@H](C)CO)C(=O)c2cc(NS(=O)(=O)c3ccccc3)ccc2O1 | nt | -83.0 | nt | nt
COc1ccc(NC(=O)N2CCCCN3[C@H](C2)[C@H](c2ccc(C4=CCCC4)cc2)[C@@H]3CO)cc1 | nt | i | i | nt
COc1ccc2c3c(n(C)c2c1)[C@@H](CO)NCC31CN(C(=O)c2cccc(F)c2)C1 | i | -82.3 | nt | nt
O=C(C[C@@H]1CC[C@@H]2[C@H](COC[C@H](O)CN2C(=O)Nc2ccc3c(c2)OCO3)O1)N1CCN(c2ccccc2)CC1 | i | i | nt | nt
COc1ccc(S(=O)(=O)Nc2ccc3c(c2)C(=O)N([C@@H](C)CO)C[C@@H](C)[C@@H](CN(C)S(=O)(=O)c2ccc(Cl)cc2)OCCCC[C@@H](C)O3)cc1 | i | i | i | i
CC(C)C#Cc1ccc([C@@H]2[C@H](CO)N3CCCCN(C(=O)c4ccc5c(c4)OCO5)C[C@@H]23)cc1 | i | -83 | i | nt
Cc1ccc(S(=O)(=O)N(C)C[C@H]2OCCCC[C@H](C)Oc3ccc(NC(=O)Nc4ccc(F)cc4)cc3C(=O)N([C@H](C)CO)C[C@@H]2C)cc1 | i | i | nt | i
Cn1cnc(S(=O)(=O)N[C@H]2CC[C@H](CC(=O)NCC3CC3)O[C@H]2CO)c1 | i | i | nt | i
C[C@H]1CCCCO[C@H](CN(C)C(=O)Nc2cccc3ccccc23)[C@@H](C)CN([C@@H](C)CO)C(=O)c2cc(NC(=O)c3ccccc3)ccc2O1 | i | i | i | nt
C[C@H](CO)N1C[C@H](C)[C@@H](CN(C)Cc2cccc(F)c2)Oc2ncc(C#CCN(C)C)cc2C1=O | i | i | i | i
CCCNC(=O)N1CC2(CN(Cc3ccc(OC)cc3)C2)c2c(n(C)c3cc(OC)ccc23)[C@H]1CO | i | -81 | nt | nt
CCCc1cn([C@@H]2C[C@@H]3O[C@H](CO)CC[C@@H]3O[C@@H]2CCc2ccc(-c3cccc(OC)c3)cc2)nn1 | nt | -87 | nt | nt
